Target: Glucose-6-phosphatase catalytic subunit 1 (Homo sapiens) (UniProt P35575)
Experiment: endogenous G6PC mRNA suppression, late-stage follow-up, mechanism study for RORA inverse agonist project, cell-based, real-time PCR, fluorescence, assay provider (AID 504907)
Conditions: HepG2 G6PC mRNA RT-qPCR, 20 h, at 10 µM, stronger effect = lower value
How it was run: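 Times: compound treatment for 20 h / System: HepG2 cells, native G6Pase gene / Signal: SYBR Green real-time RT-PCR of G6Pase mRNA / Benchmarks: vehicle cells, ROR-targeting siRNA as inhibition reference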

Glucose-6-phosphatase catalytic subunit 1 (Homo sapiens), sequence (P35575 whole entry, looked up): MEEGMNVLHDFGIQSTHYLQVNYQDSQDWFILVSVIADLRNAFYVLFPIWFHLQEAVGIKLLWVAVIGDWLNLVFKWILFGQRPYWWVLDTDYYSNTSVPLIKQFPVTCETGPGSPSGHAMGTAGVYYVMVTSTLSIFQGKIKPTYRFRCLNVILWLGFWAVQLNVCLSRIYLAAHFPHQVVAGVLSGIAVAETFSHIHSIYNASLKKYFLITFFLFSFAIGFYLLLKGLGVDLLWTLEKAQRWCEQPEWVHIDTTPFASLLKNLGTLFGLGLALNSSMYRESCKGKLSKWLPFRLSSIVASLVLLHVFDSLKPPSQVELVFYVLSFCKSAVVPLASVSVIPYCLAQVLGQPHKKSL

relative mRNA level (with RORA + RORG siRNA): 0.279 | relative mRNA level (with control siRNA): 0.676
Compound: O=S(=O)(Nc1ccc(C(O)(C(F)(F)F)C(F)(F)F)cc1)c1cccs1
